Reference: paper PMC10496428 (ACS Infectious Diseases, 2023)

How the values were obtained:
[1] = tested on: P. falciparum Nluc trophozoite-stage parasites; assay: Protein secretion and export; format: cell-based, Plasmodium falciparum; conditions: 5 h treatment; brefeldin A 5 μg/mL, torin 2 10 nM, M-797 4.8 μM, OGHL250 3.1 μM, WEHI-518 200 nM, C3 1.2 μM, KDU731 300 nM
Method in brief: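 Nluc-exporting P. falciparum, synchronized with 5% sorbitol and Percoll, grown in human RBCs at 37 °C under 1% O2/5% CO2; trophozoites at 20–24 hpi treated 5 h with test compound (0.1% DMSO vehicle). Cells differentially lysed to release RBC only, RBC plus PV, or all compartments, and Nluc signal measured in each fraction. Three biological replicates of three technical replicates.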

[2] = tested on: P. falciparum Hyp1-Nluc late schizonts; assay: 4 h egress assay; format: cell-based, Plasmodium falciparum; conditions: for 4-Hour Egress EC50: dilution series, DNI = did not inhibit
Method in brief: (§1)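 Hyp1-Nluc 3D7 parasites were sorbitol-synchronised, grown to late schizonts and isolated on a 67% Percoll gradient. They were given a 4 h window to egress and invade RBCs in test compound, either at 10× growth EC50 or as a dilution series. Egress was read as Nluc in harvested medium with NanoGlo substrate. Background controls were subtracted from egress and invasion values, then normalised to 0.1% DMSO. Three biological replicates were run, with SD.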

[3] = tested on: P. falciparum purified merozoites (Nluc parasites); assay: Invasion inhibition assay with purified merozoites; format: cell-based, Plasmodium falciparum; conditions: heparin 100 μg/mL, C1 4 μM, chloroquine 75 nM
Method in brief: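 Purified Nluc merozoites were exposed to test compound for 30 min. Compound was then removed and newly invaded parasites grown for 24 h before Nluc quantification. Controls were heparin (100 μg/mL), C1 (4 μM) and chloroquine (75 nM). Values are relative to DMSO, with three biological replicates.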

[4] = tested on: P. falciparum Hyp1-Nluc parasites; assay: 4 h invasion / early ring-stage development assay; format: cell-based, Plasmodium falciparum; conditions: 4 h treatment at 10× EC50 for growth; for Invasion / early ring-stage development normalized to 0.1% DMSO: then 24 h growth without compound
Method in brief: as §1

[5] = tested on: MMV390048 resistant Dd2 with S743T mutation in PI4KIIIB; assay: 72 h growth assay, [3H]-hypoxanthine incorporation; format: cell-based, Plasmodium falciparum; conditions: 3H-hypoxanthine incorporation assay
Method in brief: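 This was a modified [3H]-hypoxanthine incorporation assay over 72 h. It compared parental Dd2 with an MMV390048-resistant Dd2 line carrying PI4KIIIB S743T.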

[6] = tested on: Nluc; assay: Nluc counter screen on parasite lysates; format: biochemical; conditions: 10x EC50 of growth, 10 min at 37 °C
Method in brief: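 Hyp1-Nluc schizonts at 1% haematocrit and 1–2% parasitaemia were lysed in 1x NanoGlo buffer. Lysates were added to test compound and incubated 10 min at 37 °C. Nluc activity was read by furimazine bioluminescence and normalised to 0.1% DMSO.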

Which “Export of Nluc reporter into the RBC compartment relative to DMSO” value [1] does the source give for `Nc1ccc(-c2ccc3ncc4ccc(=O)n(-c5cccc(C(F)(F)F)c5)c4c3c2)cn1` [torin 2] here?
Its value is “significantly reduced export into the RBC compartment”.

For `CN(C(=O)c1ccn2ncc(-c3ccc(C(N)=O)cc3)c2c1)c1ccc(C#N)cn1` [KDU731], which “Export of Nluc reporter into the RBC compartment relative to DMSO” value [1] is on record?
Its value is “reduced protein export into the RBC compartment”.

How did the “Egress over a 4 h window, compared to 0.1% DMSO control normalized to 100%” value ([2]; OGHL compounds at 10× EC50 of growth) turn out when `CN1CCC(c2cc(-c3ccncc3)c(-c3ccc(F)cc3)[nH]2)CC1` [Compound C1, 4-[2-(4-fluorphenyl)-5-(1-methylpiperidine-4-yl)-1H-pyrrol-3-yl]pyridine] was run?
The value was 38%.

And the “Invasion of purified merozoites relative to 0.1% DMSO (controls)” value [3]?
Its value is “directly inhibited merozoite invasion”.

Which “Invasion of purified merozoites relative to 0.1% DMSO (controls)” value [3] does the source give for `CCN(CC)CCCC(C)Nc1ccnc2cc(Cl)ccc12` (stereo not shown) [chloroquine] here?
Its value is “had no effect on invasion”.

Which “Invasion / early ring-stage development normalized to 0.1% DMSO” value [4] does the source give for heparin here?
Its value is “almost complete invasion inhibition”.

With `COc1ccc(CNc2nc(-c3ccc(C(=O)O)nc3)nc3sc4c(c23)CCCC4)cc1Cl` [OGHL121, Clc1c(ccc(c1)CNc2nc(nc3sc4c(c32)CCCC4)-c5cnc(cc5)C(=O)O)OC] as the compound, how does the “Invasion inhibition normalized to 0.1% DMSO” value [4] read?
The value was < 50%.

And the “Invasion / early ring-stage development normalized to 0.1% DMSO” value [4]?
Its value is “borderline”.

With `C[C@H]1CCC/C=C/[C@@H]2C[C@H](O)C[C@H]2[C@H](O)/C=C/C(=O)O1` [brefeldin A] as the compound, how does the “Export of Nluc reporter into the RBC compartment relative to DMSO” value [1] read?
Its value is “significantly reduced export into the RBC compartment”.

How did the “fold resistance of S743T parasites compared to parental Dd2” value [5] turn out when `COc1ccc(-c2c(C)nn3c(N)c(C#N)cnc23)cc1OC` [Compound M-797] was run?
The value was 2 fold.

And the “4-Hour Egress EC50” value [2]?
The value was “did not block egress”.

What about the “Export of Nluc reporter into the RBC compartment relative to DMSO” value [1] of the same compound?
The value was “significantly reduced export into the RBC compartment”.

Which “Invasion inhibition normalized to 0.1% DMSO” value [4] does the source give for `Cn1cc(-c2cnc3[nH]cc(-c4cn(Cc5cccc(F)c5F)nn4)c3c2)cn1` [OGHL169, Fc1c(cccc1Cn2nnc(c2)-c3c[nH]c4ncc(cc43)-c5cn(nc5)C)F] here?
The value was < 50%.

What about the “Invasion / early ring-stage development normalized to 0.1% DMSO” value [4] of the same compound?
Its value is < 50%.

What does the source list for `CNS(=O)(=O)c1ccccc1Nc1nc(Nc2ccc(N3CCOCC3)cc2OC)ncc1Br` [OGHL134, Brc1c(nc(nc1)Nc2c(cc(cc2)N3CCOCC3)OC)Nc4c(cccc4)S(=O)(=O)NC]?
Invasion inhibition normalized to 0.1% DMSO [4]: < 50%; Invasion / early ring-stage development normalized to 0.1% DMSO [4]: borderline

Which “direct inhibition of Nluc activity in parasite lysates” value [6] does the source give for `COc1cc(OC)c(CCNC(=O)c2cn3cc(-c4cc(OCC(=O)O)ccc4OC)nc3s2)c(OC)c1` [OGHL239, s1c3n(cc1C(=O)NCCc2c(cc(cc2OC)OC)OC)cc(n3)-c4c(ccc(c4)OCC(=O)O)OC] here?
The value was “strongly inhibit Nluc activity”.

Which results are given for `COc1cc(C(=O)N(C)C)ccc1-c1cc2nccc(-c3ccc4ccncc4c3)c2o1` [OGHL250, N(C)(C)C(=O)c1cc(c(cc1)-c5oc2c(nccc2-c4cc3cnccc3cc4)c5)OC]?
4-Hour Egress EC50 [2]: did not inhibit parasite egress; Export of Nluc reporter into the RBC compartment relative to DMSO [1]: did not significantly reduce export
